Source: ChEMBL document CHEMBL1121813, “Dihydrochalcone sweeteners. A study of the atypical temporal phenomena” (1981)

Columns and labels:
Type in all cases: functional
Homo sapiens [1] = species: Homo sapiens; assay: Experimentally determined perceived intensity of compound at a concentration of 252 ppm (mean value)
Procedure, shortened: (§1)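 Trained human sensory panel of judges tasted aqueous solutions of the compound. Samples had to be ≥95 weight % pure (HPLC, proton titration, Karl Fischer), non-mutagenic in five Salmonella typhimurium strains with and without microsomal activation, and non-toxic in a single-oral-dose mouse test. Perceived intensity (Ip) was read from time–intensity curves at 4- or 6-s intervals and averaged. Outliers at the 95% level were rejected by t-value. Values reported as mean (2Sm).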

Homo sapiens [2] = species: Homo sapiens; assay: Bitter character at a concentration of 252 ppm (mean value)
Procedure, shortened: (§2)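 Trained human panel tasted aqueous solutions. Each judge reported whether there was an aftertaste and its character (sweet, bitter or bitter-sweet). The value is the percentage of judgments reporting a bitter aftertaste.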

Homo sapiens [3] = species: Homo sapiens; assay: Sour character at a concentration of 252 ppm (mean value)
Procedure, shortened: (§3)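 Trained human sensory panel (Swartz method) tasted dilute aqueous solutions of the compounds, which had to be ≥95 weight percent pure and free of mutagenicity and toxicity. Taste character is reported as the mean value with 2S_m limits. Data deviating excessively at the 95% confidence level were rejected by the t-value method.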

Homo sapiens [4] = species: Homo sapiens; assay: Percentage of judgments reporting an aftertaste at a concentration of 252 ppm and character thereof; Bitter
Procedure, shortened: (§4)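 Trained judges tasted aqueous solutions of the compounds, which had to be ≥95 weight percent pure and to have passed mutagenicity and single oral dose toxicity screening. The value is the percentage of panel judgments reporting an aftertaste. Where given, its character is recorded as sweet, bitter or bitter-sweet.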

Homo sapiens [5] = species: Homo sapiens; assay: Intensity calculated on a weight basis relative to an 85500 ppm sucrose solution at a concentration of 252 ppm (mean value)
Procedure, shortened: (§5)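 Trained human panel tasted aqueous solutions of purity-checked (≥95 weight percent) compounds cleared for mutagenicity and mouse oral toxicity. Weight-basis intensity I_w = perceived intensity × (85500 ppm sucrose / compound concentration in ppm). The mean is reported with 2S_m limits; data deviating excessively at 95% confidence were rejected by the t-value method.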

Homo sapiens [6] = species: Homo sapiens; assay: Other taste character at a concentration of 252 ppm (mean value); procedure, shortened: as §3
Homo sapiens [7] = species: Homo sapiens; assay: Sweet / Bitter character at a concentration of 252 ppm (mean value)
Homo sapiens [8] = species: Homo sapiens; assay: Number of taste judgments per compound
Homo sapiens [9] = species: Homo sapiens; assay: Sweet character at a concentration of 252 ppm (mean value); procedure, shortened: as §3
Homo sapiens [10] = species: Homo sapiens; assay: Intensity calculated on a molar basis relative to a 0.25 M sucrose solution at a concentration of 252 ppm (mean value)
Procedure, shortened: (§6)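 Trained human judges tasted aqueous solutions of the test compound; compounds were first required to be ≥95 weight percent pure and free of mutagenicity (five Salmonella typhimurium strains, ± microsomal activation) and of single oral dose mouse toxicity. Molar intensity I_m = perceived intensity × (0.25 M sucrose / compound molar concentration). The mean is reported with 2S_m limits; outliers were rejected at 95% confidence by t-value.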

Homo sapiens [11] = species: Homo sapiens; assay: Salty character at a concentration of 252 ppm (mean value); procedure, shortened: as §3
Homo sapiens [12] = species: Homo sapiens; assay: Intensity calculated on a weight basis relative to an 85500 ppm sucrose solution at a concentration of 251 ppm (mean value); procedure, shortened: as §5
Homo sapiens [13] = species: Homo sapiens; assay: Percentage of judgments reporting an aftertaste at a concentration of 251 ppm and character thereof
Procedure, shortened: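 Trained human sensory panel; compounds tasted in aqueous solution. Before panel work, compounds had to be ≥95 weight percent pure (HPLC, proton titration, Karl Fischer) and free of mutagenicity (five Salmonella typhimurium strains, ± microsomal activation) and single oral dose mouse toxicity. Value is the percentage of judgments reporting an aftertaste, with its character recorded as sweet, bitter or bitter-sweet.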

Homo sapiens [14] = species: Homo sapiens; assay: Experimentally determined perceived intensity of compound at a concentration of 251 ppm (mean value); procedure, shortened: as §1
Homo sapiens [15] = species: Homo sapiens; assay: Sweet character at a concentration of 251 ppm (mean value); procedure, shortened: as §3
Homo sapiens [16] = species: Homo sapiens; assay: Salty character at a concentration of 251 ppm (mean value); procedure, shortened: as §3
Homo sapiens [17] = species: Homo sapiens; assay: Sweet / Bitter character at a concentration of 251 ppm (mean value); […]
Homo sapiens [18] = species: Homo sapiens; assay: Other taste character at a concentration of 251 ppm (mean value); procedure, shortened: as §3
Homo sapiens [19] = species: Homo sapiens; assay: Sour character at a concentration of 251 ppm (mean value); procedure, shortened: as §3
Homo sapiens [20] = species: Homo sapiens; assay: Intensity calculated on a molar basis relative to a 0.25 M sucrose solution at a concentration of 251 ppm (mean value); procedure, shortened: as §6
Homo sapiens [21] = species: Homo sapiens; assay: Bitter character at a concentration of 251 ppm (mean value); procedure, shortened: as §2
Homo sapiens [22] = species: Homo sapiens; assay: Experimentally determined perceived intensity of compound at a concentration of 250 ppm (mean value); procedure, shortened: as §1
Homo sapiens [23] = species: Homo sapiens; assay: Percentage of judgments reporting an aftertaste at a concentration of 250 ppm and character thereof; procedure, shortened: as §4
Homo sapiens [24] = species: Homo sapiens; assay: Other taste character at a concentration of 250 ppm (mean value); procedure, shortened: as §3
Homo sapiens [25] = species: Homo sapiens; assay: Intensity calculated on a molar basis relative to a 0.25 M sucrose solution at a concentration of 250 ppm (mean value); procedure, shortened: as §6
Homo sapiens [26] = species: Homo sapiens; assay: Bitter character at a concentration of 250 ppm (mean value); procedure, shortened: as §2
Homo sapiens [27] = species: Homo sapiens; assay: Sweet / Bitter character at a concentration of 250 ppm (mean value); 92/8
Homo sapiens [28] = species: Homo sapiens; assay: Sour character at a concentration of 250 ppm (mean value); procedure, shortened: as §3
Homo sapiens [29] = species: Homo sapiens; assay: Sweet character at a concentration of 250 ppm (mean value); procedure, shortened: as §3
Homo sapiens [30] = species: Homo sapiens; assay: Salty character at a concentration of 250 ppm (mean value); procedure, shortened: as §3
Homo sapiens [31] = species: Homo sapiens; assay: Intensity calculated on a weight basis relative to an 85500 ppm sucrose solution at a concentration of 250 ppm (mean value); procedure, shortened: as §5
Homo sapiens [32] = species: Homo sapiens; assay: Other taste character at a concentration of 1013 ppm (mean value)
Procedure, shortened: (§7)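 Trained human panel tasted aqueous solutions of each compound. Aftertaste is scored as the percentage of judgments reporting one, with its character coded sweet (s), bitter (b) or bitter-sweet (bs).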

Homo sapiens [33] = species: Homo sapiens; assay: Sweet character at a concentration of 1013 ppm (mean value)
Homo sapiens [34] = species: Homo sapiens; assay: Intensity calculated on a molar basis relative to a 0.25 M sucrose solution at a concentration of 1013 ppm (mean value); procedure, shortened: as §6
Homo sapiens [35] = species: Homo sapiens; assay: Experimentally determined perceived intensity of compound at a concentration of 1013 ppm (mean value); procedure, shortened: as §1
Homo sapiens [36] = species: Homo sapiens; assay: Percentage of judgments reporting an aftertaste at a concentration of 1013 ppm and character thereof; procedure, shortened: as §4
Homo sapiens [37] = species: Homo sapiens; assay: Bitter character at a concentration of 1013 ppm (mean value); procedure, shortened: as §2
Homo sapiens [38] = species: Homo sapiens; assay: Salty character at a concentration of 1013 ppm (mean value)
Homo sapiens [39] = species: Homo sapiens; assay: Sour character at a concentration of 1013 ppm (mean value)
Homo sapiens [40] = species: Homo sapiens; assay: Sweet / Bitter character at a concentration of 1013 ppm (mean value); 28/72
Homo sapiens [41] = species: Homo sapiens; assay: Intensity calculated on a weight basis relative to an 85500 ppm sucrose solution at a concentration of 1013 ppm (mean value); procedure, shortened: as §5
Homo sapiens [42] = species: Homo sapiens; assay: Bitter character at a concentration of 1001 ppm (mean value); procedure, shortened: as §2
Homo sapiens [43] = species: Homo sapiens; assay: Percentage of judgments reporting an aftertaste at a concentration of 1001 ppm and character thereof; Sweet; procedure, shortened: as §4
Homo sapiens [44] = species: Homo sapiens; assay: Salty character at a concentration of 1001 ppm (mean value)
Homo sapiens [45] = species: Homo sapiens; assay: Experimentally determined perceived intensity of compound at a concentration of 1001 ppm (mean value); procedure, shortened: as §1
Homo sapiens [46] = species: Homo sapiens; assay: Other taste character at a concentration of 1001 ppm (mean value); procedure, shortened: as §7
Homo sapiens [47] = species: Homo sapiens; assay: Sweet / Bitter character at a concentration of 1001 ppm (mean value)
Homo sapiens [48] = species: Homo sapiens; assay: Sour character at a concentration of 1001 ppm (mean value)
Homo sapiens [49] = species: Homo sapiens; assay: Sweet character at a concentration of 1001 ppm (mean value)
Homo sapiens [50] = species: Homo sapiens; assay: Intensity calculated on a molar basis relative to a 0.25 M sucrose solution at a concentration of 1001 ppm (mean value)
Procedure, shortened: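 Panel-derived mean perceived intensity (Ip) converted to a molar basis by Im = Ip × (0.25 M / Y), where Y is the compound's molar concentration. Reference is a 0.25 M sucrose solution. Reported with limits of 2Sm.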

Homo sapiens [51] = species: Homo sapiens; assay: Intensity calculated on a weight basis relative to an 85500 ppm sucrose solution at a concentration of 1001 ppm (mean value); procedure, shortened: as §5

For O=C(O)CCc1cccc(O)c1, the IP (Homo sapiens [1]) was 0.46, the Taste character (Homo sapiens [2]) was 4 and the Taste character (Homo sapiens [3]) was 96. It also gave a Judgments (Homo sapiens [4]) of 38, an IW (Homo sapiens [5]) of 160 and a Taste character (Homo sapiens [6]) of 0. The Taste character (Homo sapiens [7]) was 0, the Judgments (Homo sapiens [8]) was 8 and the Taste character (Homo sapiens [9]) was 0. For the same compound, the IM (Homo sapiens [10]) was 80 and the Taste character (Homo sapiens [11]) was 0.
COc1ccc(CCC(=O)c2c(O)cc(OCCCP(=O)([O-])O)cc2O)cc1O.[K+] showed an IW (Homo sapiens [12]) of 280, a Judgments (Homo sapiens [13]) of 100 and an IP (Homo sapiens [14]) of 0.83. It also gave a Taste character (Homo sapiens [15]) of 80, a Taste character (Homo sapiens [16]) of 0 and a Taste character (Homo sapiens [17]) of 92. The Taste character (Homo sapiens [18]) was 13, the Judgments (Homo sapiens [8]) was 12 and the Taste character (Homo sapiens [19]) was 0. It also gave an IM (Homo sapiens [20]) of 380 and a Taste character (Homo sapiens [21]) of 7.
For COc1ccc(CCC(=O)c2c(O)cc(OCCC(O)C(=O)[O-])cc2O)cc1O.[Na+] (stereo not given), the IP (Homo sapiens [22]) was 1.28, the Judgments (Homo sapiens [23]) was 100 and the Taste character (Homo sapiens [24]) was 0. The IM (Homo sapiens [25]) was 550, the Taste character (Homo sapiens [26]) was 8 and the Taste character (Homo sapiens [27]) was 92. It also gave a Taste character (Homo sapiens [28]) of 0, a Judgments (Homo sapiens [8]) of 4 and a Taste character (Homo sapiens [29]) of 92. For the same compound, the Taste character (Homo sapiens [30]) was 0 and the IW (Homo sapiens [31]) was 440.
COc1ccc(/C=C/C(=O)c2ccc(OCCCS(=O)(=O)[O-])cc2O)cc1O.[K+] gave a Taste character (Homo sapiens [32]) of 18, a Taste character (Homo sapiens [33]) of 23 and an IM (Homo sapiens [34]) of 50. It also gave an IP (Homo sapiens [35]) of 0.45, a Judgments (Homo sapiens [36]) of 100 and a Taste character (Homo sapiens [37]) of 59. For the same compound, the Taste character (Homo sapiens [38]) was 0, the Taste character (Homo sapiens [39]) was 0 and the Taste character (Homo sapiens [40]) was 28. For the same compound, the Judgments (Homo sapiens [8]) was 12 and the IW (Homo sapiens [41]) was 38.
Work on COc1ccc(CCc2noc3cc(OCC(=O)[O-])cc(O)c23)cc1O.[Na+] yielded a Taste character (Homo sapiens [42]) of 22, a Judgments (Homo sapiens [43]) of 100 and a Taste character (Homo sapiens [44]) of 0. The IP (Homo sapiens [45]) was 0.38, the Taste character (Homo sapiens [46]) was 12 and the Judgments (Homo sapiens [8]) was 12. For the same compound, the Taste character (Homo sapiens [47]) was 75, the Taste character (Homo sapiens [48]) was 0 and the Taste character (Homo sapiens [49]) was 66. It also gave an IM (Homo sapiens [50]) of 36 and an IW (Homo sapiens [51]) of 32.
